The term ED50 denotes the dose at which the effect has come halfway, by size or by number of responders. By LD50 is commonly meant the dose expected to kill half of the subjects tested.

Data set [1] has as its system Mus musculus. The experiment in a line: Ability to produce neurological deficit in the rotarod test (10 mice were used per dose, ip). It counts as functional. In outline: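 Rotarod method of ref 10, intraperitoneal dosing, 10 mice per dose; neurological deficit scored and ND50 (mg/kg ip) derived.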
Data set [2] has as its system Mus musculus. The data set can be described thus: Effective dose against Mice ataxia, ip administration. It counts as functional. The essentials:
(§1)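 Mouse behaviour after ip dosing assessed by a modification of the method of ref 7; ataxia, docility and loss of righting reflex scored, 10 mice per dose, ED50 in mg/kg ip.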

For data set [3], the system named is Mus musculus. The data set can be described thus: Effective dose against loss of righting reflex in mice (10 mice per dose, ip). It counts as functional. The essentials:
as §1

The subject of data set [4] is Mus musculus. The experiment in a line: Ability to reinduce anesthesia (70 mg/kg, iv) following recovery of loss of righting reflex obtained with hexobarbital. The data set is classed as functional.
For a further data set, the system named is Monkey. The experiment in a line: Ratio of the oral dose of the test compound relative to that of methaqualone (15 mg/kg, po) to induce sleep in Cebus monkey. It counts as functional. The essentials:
(§2)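 Cebus monkeys restrained in chairs within sound-attenuated cubicles; dosing per os at 5:00 p.m., five channels recorded, EEG over 13.5 h, Monday–Thursday, visually scored. Each animal its own control versus last 15 control nights (intragastric carboxymethylcellulose placebo). Value is oral dose of test substance relative to methaqualone 15 mg/kg po inducing sleep in the same monkey; NA = no sleep at any dose.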

A short description of data set [5]: Lethal dose was obtained by 2-h post administration (ip), using four male Royal Hart Wistar rats. The data set is classed as toxicity, organism-based. The settings on record: rat, in vivo. The essentials: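 Male Royal Hart Wistar rats, 136-160 g, housed in pairs in wire cages, given compound ip; deaths read 2 h after dosing, four rats per compound; LD50 estimated by probit analysis.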

Data set [6] concerns Mus musculus. The data set can be described thus: Effective dose against Mice docility, ip administration. The data set is classed as functional. In outline: as §1
The test system of data set [7] is Mus musculus. The experiment in a line: Anticonvulsant activity against N-sulfamoylhexahydrozepine (10 mice were used per dose, ip). The data set is classed as functional. In outline: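 Mice given compound ip, 10 per dose, then challenged with N-sulfamoylhexahydroazepine by methods of ref 9; ED50 (mg/kg ip) for protection determined.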
The nature of data set [8]: Ratio of the oral dose of the test compound relative to that of methaqualone (15 mg/kg, po) to induce sleep in Cebus monkey; NA is Not Active. The data set is classed as functional, organism-based. In outline:
as §2

The subject of data set [9] is Mus musculus. The data set can be described thus: Effective dose against loss of righting reflex in mice;10 mice per dose(ip). The data set is classed as functional. In outline:
as §1

Activity calls are given as the source filed them. The calls are words filed in the database; no cut-off is given here.

Take `CNC(=O)/C(C)=C/c1cccc(C(F)(F)F)c1`: the ND50 in the data set with Mus musculus [1] is >75 mg/kg. The ED50 in the data set on Mus musculus [2] was 75 mg/kg; in the data set on Mus musculus [3] it was > 100 mg/kg; in the data set with Mus musculus [6], 75 mg/kg; with Mus musculus [7], 68.8 mg/kg. The RD50 in the data set with Mus musculus [4] amounted to 24.7 mg/kg. In the data set with Monkey, the Sleep ratio is 0.3. For the same compound, in data set [5], the LD50 at 2 h is 300 mg/kg.
Compound `CN1C(=O)CCC1(O)c1ccc(C(F)(F)F)cc1` (centres undefined) displayed an ND50 in the data set with Mus musculus [1] of 140.5 mg/kg. In addition, the 50% effective dose (ED50) with Mus musculus [2] was > 200 mg/kg; with Mus musculus [3] it was > 200 mg/kg; in the data set with Mus musculus [6], > 200 mg/kg; in the data set on Mus musculus [7], 132 mg/kg. In addition, the RD50 in the data set with Mus musculus [4] is >200 mg/kg. Moreover, in [5], the LD50 at 2 h is > 400 mg/kg.
With `CN1CCN(C(=O)CCC(=O)c2cccc(C(F)(F)F)c2)CC1`, the ND50 with Mus musculus [1] is >37.5 mg/kg. The ED50 in the data set on Mus musculus [2] is > 50 mg/kg; with Mus musculus [3], > 50 mg/kg; with Mus musculus [6], > 50 mg/kg; with Mus musculus [7], > 37.5 mg/kg. Further, the RD50 with Mus musculus [4] was >37.5 mg/kg. Also, the LD50 at 2 h in data set [5] was > 400 mg/kg.
`CN1C(=O)CCC1(O)c1ccccc1` (centres undefined): in the data set on Mus musculus [1], the ND50 was >200 mg/kg. The ED50 was > 200 mg/kg in the data set with Mus musculus [2], > 200 mg/kg in the data set with Mus musculus [3], > 200 mg/kg with Mus musculus [6] and 138 mg/kg with Mus musculus [7]. Further, the RD50 with Mus musculus [4] was determined as 150 mg/kg. In [5], this compound had an LD50 at 2 h of 300 mg/kg.
With `Cc1cccc(C2(O)CCC(=O)N2C)c1` (centres undefined), the ND50 in the data set with Mus musculus [1] turned out to be 111.5 mg/kg. Also, the ED50 was found to be 93 mg/kg with Mus musculus [2], 138 mg/kg in the data set on Mus musculus [3], 81.5 mg/kg with Mus musculus [6] and 60.9 mg/kg with Mus musculus [7]. The RD50 in the data set on Mus musculus [4] is 49.5 mg/kg. The LD50 at 2 h in data set [5] is 300 mg/kg. For the same compound, in data set [8], the Ratio result is “inactive”.
In the data set with Mus musculus [2], `CCNC(=O)/C=C/c1cccc(C(F)(F)F)c1` returned an ED50 of 90 mg/kg. Also, the RD50 in the data set on Mus musculus [4] is >75 mg/kg. Further, the ND50 with Mus musculus [9] is >75 mg/kg. The compound further returned an LD50 at 2 h in [5] of 333 mg/kg.
For the compound `CC(C)CNC(=O)CCC(=O)c1cccc(C(F)(F)F)c1`, the ND50 with Mus musculus [1] is >200 mg/kg. Also, the ED50 in the data set with Mus musculus [2], in the data set on Mus musculus [3], in the data set with Mus musculus [6] and in the data set on Mus musculus [7] was > 200 mg/kg in each case. In the data set with Mus musculus [4], the RD50 is >200 mg/kg. The compound also displayed an LD50 at 2 h in [5] of 162 mg/kg.
Take `O=C(/C=C/c1ccccc1)NCCO` [IDROCILAMIDE]: the ND50 with Mus musculus [1] was >200 mg/kg. Further, the ED50 was 183 mg/kg in the data set on Mus musculus [2], > 200 mg/kg in the data set with Mus musculus [3], 183 mg/kg with Mus musculus [6] and 117 mg/kg in the data set on Mus musculus [7]. The RD50 in the data set on Mus musculus [4] is 75 mg/kg. Moreover, in data set [5], the LD50 at 2 h was > 400 mg/kg.
For the compound `CN(C)C(=O)/C=C/c1cccc(C(F)(F)F)c1`, the ED50 in the data set with Mus musculus [2] was > 75 mg/kg. The RD50 in the data set with Mus musculus [4] was >75 mg/kg. The ND50 in the data set on Mus musculus [9] is >75 mg/kg. The compound also had an LD50 at 2 h in data set [5] of 300 mg/kg.
The compound `CN1C(=O)CCC1(O)c1cccc(C(F)(F)F)c1` (centres undefined) showed an ND50 with Mus musculus [1] of 106.5 mg/kg. For the same compound, the ED50 with Mus musculus [2] was 129 mg/kg; in the data set with Mus musculus [3] it was 133 mg/kg; in the data set on Mus musculus [6] it was 93.8 mg/kg; in the data set on Mus musculus [7], 51.6 mg/kg. Also, the RD50 in the data set with Mus musculus [4] was determined as 45.1 mg/kg. Further, the Sleep ratio in the data set on Monkey is on record as 1. Moreover, the LD50 at 2 h in [5] is 367 mg/kg.
For `CCN1C(=O)CCC1(O)c1cccc(C(F)(F)F)c1` (centres undefined), the ND50 in the data set with Mus musculus [1] was >75 mg/kg. Further, the ED50 in the data set with Mus musculus [2] is > 100 mg/kg; in the data set on Mus musculus [3], > 100 mg/kg; in the data set with Mus musculus [6], > 100 mg/kg; in the data set on Mus musculus [7], > 75 mg/kg. Moreover, the RD50 in the data set with Mus musculus [4] is 68.8 mg/kg. Moreover, the LD50 at 2 h in data set [5] was > 400 mg/kg. Also, the Ratio entry in data set [8] was “inactive”.
`CN(C)C(=O)CCC(=O)c1cccc(C(F)(F)F)c1`: the ND50 with Mus musculus [1] is >37.5 mg/kg. The ED50 was > 50 mg/kg in the data set on Mus musculus [2], > 50 mg/kg with Mus musculus [3], > 50 mg/kg in the data set with Mus musculus [6] and > 37.5 mg/kg with Mus musculus [7]. Moreover, the RD50 in the data set with Mus musculus [4] is 127.6 mg/kg. Besides, the LD50 at 2 h in data set [5] came out at 300 mg/kg.
In the case of `CN1C(=O)CCC1(O)c1cccc(Cl)c1` (centres undefined), the ND50 in the data set with Mus musculus [1] was >150 mg/kg. Further, the ED50 with Mus musculus [2] was 186 mg/kg; in the data set with Mus musculus [3] it was > 200 mg/kg; with Mus musculus [6], 158 mg/kg; in the data set with Mus musculus [7] it was > 150 mg/kg. Also, in the data set with Mus musculus [4], the RD50 is >150 mg/kg. Besides, the LD50 at 2 h in data set [5] is > 400 mg/kg.
